From ChEMBL document CHEMBL4177526, “Discovery and structure activity relationship of the first potent cryptosporidium FIKK kinase inhibitor” (Bioorg Med Chem, 2017)

What was measured:
[1] = molecular target: Dual specificity mitogen-activated protein kinase kinase 1 (Homo sapiens) (UniProt Q02750); assay: Inhibition of human MKK1 (2 to 393 residues) assessed as residual activity at 500 nM in presence of 33P-ATP by filter binding assay relative to control
[2] = Inhibition of Cryptosporidium parvum CDPK1 using PLARTLSVAGLPGKK peptide as substrate by NADH coupled LDH-PK ATPase assay
Method in brief: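 NADH-coupled LDH-PK ATPase read-out with 1.2 nM recombinant CpCDPK1, 0.25 mM ATP, 0.1 mM Syntide 2.0 peptide and 2 mM CaCl2. Inhibitors were made as 10 mM DMSO stocks and tested in 2-fold serial dilutions. IC50 is the average of triplicate experiments.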

[3] = molecular target: Mitogen-activated protein kinase 9 (Homo sapiens) (UniProt P45984); assay: Inhibition of human JNK2 (1 to 424 residues) assessed as residual activity at 500 nM in presence of 33P-ATP by filter binding assay relative to control
[4] = molecular target: Serine/threonine-protein kinase TBK1 (Homo sapiens) (UniProt Q9UHD2); assay: Inhibition of human TBK1 (1 to 729 residues) assessed as residual activity at 500 nM in presence of 33P-ATP by filter binding assay relative to control
[5] = molecular target: Mitogen-activated protein kinase kinase kinase kinase 3 (Homo sapiens) (UniProt Q8IVH8); assay: Inhibition of human MAP4K3 (1 to 873 residues) assessed as residual activity at 500 nM in presence of 33P-ATP by filter binding assay relative to control
Cryptosporidium parvum = assay: Selectivity ratio of IC50 for Cryptosporidium parvum CDPK1 to IC50 for recombinant Cryptosporidium parvum FIKK
[6] = molecular target: Serine/threonine-protein kinase tousled-like 1 (Homo sapiens) (UniProt Q9UKI8); assay: Inhibition of human TLK1 (1 to 766 residues) assessed as residual activity at 500 nM in presence of 33P-ATP by filter binding assay relative to control
[7] = molecular target: Serine/threonine-protein kinase Chk1 (Homo sapiens) (UniProt O14757); assay: Inhibition of human CHK1 (1 to 476 residues) assessed as residual activity at 500 nM in presence of 33P-ATP by filter binding assay relative to control
[8] = molecular target: Homeodomain-interacting protein kinase 3 (Homo sapiens) (UniProt Q9H422); assay: Inhibition of human HIPK3 (161 to 562 residues) assessed as residual activity at 500 nM in presence of 33P-ATP by filter binding assay relative to control
[9] = test system: Serine/threonine-protein kinase PAK 2 (Homo sapiens), Q13177 [T402E]; assay: Inhibition of human PAK2 T402E mutant (1 to 524 residues) assessed as residual activity at 500 nM in presence of 33P-ATP by filter binding assay relative to control
[10] = molecular target: Mitogen-activated protein kinase kinase kinase kinase 2 (Homo sapiens) (UniProt Q12851); assay: Inhibition of human GCK (2 to 812 residues) assessed as residual activity at 500 nM in presence of 33P-ATP by filter binding assay relative to control
[11] = test system: Serine/threonine-protein kinase OSR1 (Homo sapiens), O95747 [T185E]; assay: Inhibition of human OSR1 T185E mutant (1 to 342 residues) assessed as residual activity at 500 nM in presence of 33P-ATP by scintillation counting method relative to control
[12] = molecular target: MAP kinase-interacting serine/threonine-protein kinase 1 (Homo sapiens) (UniProt Q9BUB5); assay: Inhibition of human MNK1 (2 to 424 residues) assessed as residual activity at 500 nM in presence of 33P-ATP by filter binding assay relative to control
[13] = molecular target: Tyrosine-protein kinase BTK (Homo sapiens) (UniProt Q06187); assay: Inhibition of human BTK (2 to 659 residues) assessed as residual activity at 500 nM in presence of 33P-ATP by filter binding assay relative to control
[14] = molecular target: Ephrin type-B receptor 4 (Homo sapiens) (UniProt P54760); assay: Inhibition of human EPHB4 (561 to 987 residues) assessed as residual activity at 500 nM in presence of 33P-ATP by filter binding assay relative to control
[15] = molecular target: Serine/threonine-protein kinase 16 (Homo sapiens) (UniProt O75716); assay: Inhibition of human MPSK1 (1 to 305 residues) assessed as residual activity at 500 nM in presence of 33P-ATP by filter binding assay relative to control
[16] = molecular target: Mitogen-activated protein kinase 15 (Homo sapiens) (UniProt Q8TD08); assay: Inhibition of human ERK8 (2 to 544 residues) assessed as residual activity at 500 nM in presence of 33P-ATP by filter binding assay relative to control
[17] = molecular target: Serine/threonine-protein kinase STK11 (Homo sapiens) (UniProt Q15831); assay: Inhibition of human LKB1 (1 to 433 residues) assessed as residual activity at 500 nM in presence of 33P-ATP by filter binding assay relative to control
[18] = molecular target: Aurora kinase A (Homo sapiens) (UniProt O14965); assay: Inhibition of human Aurora-A (2 to 403 residues) assessed as residual activity at 500 nM in presence of 33P-ATP by filter binding assay relative to control
[19] = molecular target: Serine/threonine-protein kinase SIK3 (Homo sapiens) (UniProt Q9Y2K2); assay: Inhibition of human SIK3 (2 to 1369 residues) assessed as residual activity at 500 nM in presence of 33P-ATP by filter binding assay relative to control
[20] = molecular target: NUAK family SNF1-like kinase 1 (Homo sapiens) (UniProt O60285); assay: Inhibition of human NUAK1 (2 to 660 residues) assessed as residual activity at 500 nM in presence of 33P-ATP by filter binding assay relative to control
[21] = molecular target: Serine/threonine-protein kinase Nek6 (Homo sapiens) (UniProt Q9HC98); assay: Inhibition of human NEK6 (8 to 313 residues) assessed as residual activity at 500 nM in presence of 33P-ATP by filter binding assay relative to control
[22] = molecular target: Serine/threonine-protein kinase PAK 6 (Homo sapiens) (UniProt Q9NQU5); assay: Inhibition of human PAK6 (2 to 681 residues) assessed as residual activity at 500 nM in presence of 33P-ATP by scintillation counting method relative to control
[23] = molecular target: Mitogen-activated protein kinase 3 (Homo sapiens) (UniProt P27361); assay: Inhibition of human ERK1 (2 to 379 residues) assessed as residual activity at 500 nM in presence of 33P-ATP by filter binding assay relative to control
[24] = molecular target: Dual specificity mitogen-activated protein kinase kinase 6 (Homo sapiens) (UniProt P52564); assay: Inhibition of human MKK6 (2 to 334 residues) assessed as residual activity at 500 nM in presence of 33P-ATP by filter binding assay relative to control
Sequence of Dual specificity mitogen-activated protein kinase kinase 6 (Homo sapiens) (P52564 whole entry, the tested form may be a part): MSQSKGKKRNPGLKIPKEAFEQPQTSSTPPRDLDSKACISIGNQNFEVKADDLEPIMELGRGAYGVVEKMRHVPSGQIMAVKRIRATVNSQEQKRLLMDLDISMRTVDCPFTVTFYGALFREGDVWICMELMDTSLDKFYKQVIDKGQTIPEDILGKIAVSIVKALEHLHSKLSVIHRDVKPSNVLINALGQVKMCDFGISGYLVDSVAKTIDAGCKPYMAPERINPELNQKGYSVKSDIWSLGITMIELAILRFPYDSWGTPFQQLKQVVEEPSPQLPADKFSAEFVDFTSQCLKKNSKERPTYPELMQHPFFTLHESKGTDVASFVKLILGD

Sequence of MAP kinase-interacting serine/threonine-protein kinase 1 (Homo sapiens) (Q9BUB5 whole entry, looked up, the tested form may be a part): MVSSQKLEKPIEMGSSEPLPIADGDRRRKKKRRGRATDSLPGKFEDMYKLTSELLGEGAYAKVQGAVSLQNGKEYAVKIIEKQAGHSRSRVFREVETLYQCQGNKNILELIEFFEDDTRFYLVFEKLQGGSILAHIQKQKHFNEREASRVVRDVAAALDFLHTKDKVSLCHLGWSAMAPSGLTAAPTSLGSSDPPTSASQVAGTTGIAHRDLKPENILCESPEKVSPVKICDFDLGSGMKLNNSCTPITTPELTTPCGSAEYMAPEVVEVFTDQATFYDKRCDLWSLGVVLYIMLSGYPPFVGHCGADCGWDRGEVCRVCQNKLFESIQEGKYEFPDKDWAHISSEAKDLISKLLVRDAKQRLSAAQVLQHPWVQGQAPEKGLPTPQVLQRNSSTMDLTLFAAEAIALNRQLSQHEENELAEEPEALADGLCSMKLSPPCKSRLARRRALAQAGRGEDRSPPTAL
Sequence of Mitogen-activated protein kinase kinase kinase kinase 3 (Homo sapiens) (Q8IVH8 whole entry, the tested form may be a part): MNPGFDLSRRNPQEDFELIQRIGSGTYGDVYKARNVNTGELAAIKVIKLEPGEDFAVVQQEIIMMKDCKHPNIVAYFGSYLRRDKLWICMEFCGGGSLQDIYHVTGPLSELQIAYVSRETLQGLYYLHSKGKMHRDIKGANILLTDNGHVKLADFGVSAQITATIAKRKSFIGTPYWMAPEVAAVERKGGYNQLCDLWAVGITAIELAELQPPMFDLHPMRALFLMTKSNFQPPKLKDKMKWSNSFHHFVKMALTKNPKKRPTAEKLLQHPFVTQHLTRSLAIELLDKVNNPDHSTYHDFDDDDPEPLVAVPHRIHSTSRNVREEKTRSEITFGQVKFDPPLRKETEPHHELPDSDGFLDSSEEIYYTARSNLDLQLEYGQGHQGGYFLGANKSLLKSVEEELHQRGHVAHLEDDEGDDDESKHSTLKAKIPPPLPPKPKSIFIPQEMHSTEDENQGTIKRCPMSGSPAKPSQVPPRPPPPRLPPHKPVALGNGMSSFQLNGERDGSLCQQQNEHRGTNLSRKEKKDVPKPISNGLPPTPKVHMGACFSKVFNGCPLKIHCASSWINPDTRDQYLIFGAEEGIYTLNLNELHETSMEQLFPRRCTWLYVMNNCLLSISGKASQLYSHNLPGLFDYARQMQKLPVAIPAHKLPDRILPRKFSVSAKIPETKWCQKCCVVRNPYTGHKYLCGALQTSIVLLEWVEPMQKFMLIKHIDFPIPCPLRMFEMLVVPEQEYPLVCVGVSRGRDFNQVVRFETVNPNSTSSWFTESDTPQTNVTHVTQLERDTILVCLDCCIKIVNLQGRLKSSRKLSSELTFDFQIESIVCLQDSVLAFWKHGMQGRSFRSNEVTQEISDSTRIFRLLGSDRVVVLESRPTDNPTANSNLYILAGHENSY
Sequence of Serine/threonine-protein kinase Nek6 (Homo sapiens) (Q9HC98 whole entry, the tested form may be a part): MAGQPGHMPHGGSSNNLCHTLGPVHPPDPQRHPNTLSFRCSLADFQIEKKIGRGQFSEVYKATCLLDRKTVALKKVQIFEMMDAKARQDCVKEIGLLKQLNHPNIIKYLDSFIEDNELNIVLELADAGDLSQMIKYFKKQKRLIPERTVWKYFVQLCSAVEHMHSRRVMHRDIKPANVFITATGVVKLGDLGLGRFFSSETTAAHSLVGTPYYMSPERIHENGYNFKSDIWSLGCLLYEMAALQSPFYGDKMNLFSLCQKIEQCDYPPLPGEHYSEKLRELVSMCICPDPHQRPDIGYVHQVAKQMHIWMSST
Sequence of Mitogen-activated protein kinase 15 (Homo sapiens) (Q8TD08 whole entry, the tested form may be a part): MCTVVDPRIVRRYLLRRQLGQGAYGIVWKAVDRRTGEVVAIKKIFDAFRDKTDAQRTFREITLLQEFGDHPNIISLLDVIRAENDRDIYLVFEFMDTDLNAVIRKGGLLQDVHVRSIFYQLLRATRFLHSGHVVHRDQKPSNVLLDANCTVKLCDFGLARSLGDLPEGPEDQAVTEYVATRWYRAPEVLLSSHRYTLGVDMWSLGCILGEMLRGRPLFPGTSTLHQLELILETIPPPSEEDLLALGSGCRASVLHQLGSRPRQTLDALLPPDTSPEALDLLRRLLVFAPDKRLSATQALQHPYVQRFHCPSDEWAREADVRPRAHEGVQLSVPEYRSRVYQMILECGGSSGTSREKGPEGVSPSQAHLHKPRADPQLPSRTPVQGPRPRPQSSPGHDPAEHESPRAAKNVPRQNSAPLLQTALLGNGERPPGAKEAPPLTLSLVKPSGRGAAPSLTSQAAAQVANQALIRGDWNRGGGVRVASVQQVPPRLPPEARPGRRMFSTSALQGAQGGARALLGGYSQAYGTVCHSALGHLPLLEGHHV
Sequence of NUAK family SNF1-like kinase 1 (Homo sapiens) (O60285 whole entry, the tested form may be a part): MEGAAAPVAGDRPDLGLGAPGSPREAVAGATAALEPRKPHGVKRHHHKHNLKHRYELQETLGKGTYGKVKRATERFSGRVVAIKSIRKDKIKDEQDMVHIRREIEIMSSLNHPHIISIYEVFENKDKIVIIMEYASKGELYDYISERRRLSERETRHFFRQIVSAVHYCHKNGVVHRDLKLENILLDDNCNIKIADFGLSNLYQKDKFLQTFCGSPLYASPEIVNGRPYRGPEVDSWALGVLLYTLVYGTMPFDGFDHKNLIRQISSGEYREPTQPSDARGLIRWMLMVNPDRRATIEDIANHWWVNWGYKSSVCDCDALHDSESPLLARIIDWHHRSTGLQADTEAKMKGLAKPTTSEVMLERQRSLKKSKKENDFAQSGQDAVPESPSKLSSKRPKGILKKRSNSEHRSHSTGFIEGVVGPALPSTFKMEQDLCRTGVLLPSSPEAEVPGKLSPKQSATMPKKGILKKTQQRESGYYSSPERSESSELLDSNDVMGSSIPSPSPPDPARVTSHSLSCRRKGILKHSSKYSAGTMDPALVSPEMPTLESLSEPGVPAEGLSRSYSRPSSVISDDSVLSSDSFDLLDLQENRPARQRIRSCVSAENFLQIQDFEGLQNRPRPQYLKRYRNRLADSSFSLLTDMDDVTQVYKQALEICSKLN
Sequence of Tyrosine-protein kinase BTK (Homo sapiens) (Q06187 whole entry, the tested form may be a part): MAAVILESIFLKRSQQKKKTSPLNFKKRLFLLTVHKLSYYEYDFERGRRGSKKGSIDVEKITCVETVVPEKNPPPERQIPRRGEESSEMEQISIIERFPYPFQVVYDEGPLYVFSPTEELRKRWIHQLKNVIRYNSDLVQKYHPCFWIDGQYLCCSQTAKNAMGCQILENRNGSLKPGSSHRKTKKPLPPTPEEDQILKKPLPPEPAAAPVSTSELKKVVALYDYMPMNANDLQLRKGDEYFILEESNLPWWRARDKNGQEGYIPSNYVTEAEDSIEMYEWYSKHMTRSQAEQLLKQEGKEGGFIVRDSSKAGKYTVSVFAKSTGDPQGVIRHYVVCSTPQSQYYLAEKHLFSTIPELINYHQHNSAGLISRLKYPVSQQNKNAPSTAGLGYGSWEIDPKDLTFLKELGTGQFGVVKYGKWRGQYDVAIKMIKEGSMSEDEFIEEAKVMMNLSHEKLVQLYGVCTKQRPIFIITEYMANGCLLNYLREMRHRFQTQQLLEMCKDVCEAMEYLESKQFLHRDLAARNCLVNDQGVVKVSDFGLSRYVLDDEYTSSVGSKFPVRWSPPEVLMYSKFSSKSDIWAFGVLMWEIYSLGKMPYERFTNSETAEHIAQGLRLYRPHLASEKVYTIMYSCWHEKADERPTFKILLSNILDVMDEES
Sequence of Serine/threonine-protein kinase STK11 (Homo sapiens) (Q15831 whole entry, the tested form may be a part): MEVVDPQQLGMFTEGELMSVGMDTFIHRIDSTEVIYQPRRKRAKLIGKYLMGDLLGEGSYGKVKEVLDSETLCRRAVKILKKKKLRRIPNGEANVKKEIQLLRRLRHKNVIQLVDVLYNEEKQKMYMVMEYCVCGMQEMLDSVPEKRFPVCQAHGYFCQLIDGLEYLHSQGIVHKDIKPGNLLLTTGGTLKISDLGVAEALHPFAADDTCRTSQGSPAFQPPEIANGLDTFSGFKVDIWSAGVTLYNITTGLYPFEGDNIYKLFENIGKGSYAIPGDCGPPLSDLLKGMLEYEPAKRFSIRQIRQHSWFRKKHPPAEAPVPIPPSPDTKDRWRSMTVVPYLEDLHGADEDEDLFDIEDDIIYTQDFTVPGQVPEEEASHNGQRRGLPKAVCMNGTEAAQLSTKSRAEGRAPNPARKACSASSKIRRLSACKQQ
Sequence of Serine/threonine-protein kinase PAK 2 (Homo sapiens), Q13177 [T402E] (Q13177 whole entry T402E, the tested form may be a part): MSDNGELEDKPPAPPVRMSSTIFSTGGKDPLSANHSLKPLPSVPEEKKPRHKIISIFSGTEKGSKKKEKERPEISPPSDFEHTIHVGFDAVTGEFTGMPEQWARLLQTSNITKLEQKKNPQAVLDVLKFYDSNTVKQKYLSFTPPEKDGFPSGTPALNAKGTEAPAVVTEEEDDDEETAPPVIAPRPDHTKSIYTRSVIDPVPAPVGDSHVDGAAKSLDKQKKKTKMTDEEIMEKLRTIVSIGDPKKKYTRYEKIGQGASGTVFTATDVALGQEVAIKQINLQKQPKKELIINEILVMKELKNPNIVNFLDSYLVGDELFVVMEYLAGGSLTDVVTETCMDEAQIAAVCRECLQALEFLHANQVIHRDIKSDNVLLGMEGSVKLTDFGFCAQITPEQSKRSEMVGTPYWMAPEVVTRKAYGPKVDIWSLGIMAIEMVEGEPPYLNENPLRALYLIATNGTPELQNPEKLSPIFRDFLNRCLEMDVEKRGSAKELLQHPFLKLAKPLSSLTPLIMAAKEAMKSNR

Compound: Cc1cccc(-c2nc(N)sc2-c2ccc3ncccc3n2)c1
- Activity [1]: 115%
- IC50 [2]: 190 nM
- Activity [3]: 79%
- Activity [4]: 77%
- Activity [5]: 118%
- Ratio IC50 (Cryptosporidium parvum): 940
- Activity [6]: 121%
- Activity [7]: 109%
- Activity [8]: 104%
- Activity [9]: 103%
- Activity [10]: 133%
- Activity [11]: 119%
- Activity [12]: 99%
- Activity [13]: 105%
- Activity [14]: 99%
- Activity [15]: 99%
- Activity [16]: 123%
- Activity [17]: 101%
- Activity [18]: 120%
- Activity [19]: 86%
- Activity [20]: 86%
- Activity [21]: 108%
- Activity [22]: 119%
- Activity [23]: 106%
- Activity [24]: 96%
